# GSTO1 counter = GSTO1 inhibition, counter-screen for RBBP9 inhibitors; P78417; recombinant GSTO1, activity-based probe fluorescence polarization; inhibition, % at 5.96 µM; hit rate 1.1% among 300,000; AID 1974;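 active = inhibition above the campaign mean inhibition plus 3 SD, cut at about 35% in these data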;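 note: 0% = GSTO1-1 with DMSO and 100% = wells lacking GSTO1-1 enzyme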
# PRMT1 FP inh = inhibitors of human PRMT1; Q99873; recombinant PRMT1, activity-based probe fluorescence polarization; inhibition, % at 2.79 µM; hit rate 1.3% among 370,000; AID 652257;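 active = inhibition above about 21% made by adding two undisclosed values, limit read from the data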
# PAD4 inh = blocks human protein arginine deiminase 4; recombinant PAD4, RCA probe fluorescence polarization; Q9UM07; hit rate 0.41% among 330,000; inhibition, % at 6.36 µM;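 active = percent inhibition above a cutoff equal to the mean of all tested compounds plus 3 SD, cut at about 15% in these data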;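 note: 0% = PAD4 with RCA probe and DMSO and 100% = probe without PAD4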
# Target sequence (Q9UM07 whole entry, looked up): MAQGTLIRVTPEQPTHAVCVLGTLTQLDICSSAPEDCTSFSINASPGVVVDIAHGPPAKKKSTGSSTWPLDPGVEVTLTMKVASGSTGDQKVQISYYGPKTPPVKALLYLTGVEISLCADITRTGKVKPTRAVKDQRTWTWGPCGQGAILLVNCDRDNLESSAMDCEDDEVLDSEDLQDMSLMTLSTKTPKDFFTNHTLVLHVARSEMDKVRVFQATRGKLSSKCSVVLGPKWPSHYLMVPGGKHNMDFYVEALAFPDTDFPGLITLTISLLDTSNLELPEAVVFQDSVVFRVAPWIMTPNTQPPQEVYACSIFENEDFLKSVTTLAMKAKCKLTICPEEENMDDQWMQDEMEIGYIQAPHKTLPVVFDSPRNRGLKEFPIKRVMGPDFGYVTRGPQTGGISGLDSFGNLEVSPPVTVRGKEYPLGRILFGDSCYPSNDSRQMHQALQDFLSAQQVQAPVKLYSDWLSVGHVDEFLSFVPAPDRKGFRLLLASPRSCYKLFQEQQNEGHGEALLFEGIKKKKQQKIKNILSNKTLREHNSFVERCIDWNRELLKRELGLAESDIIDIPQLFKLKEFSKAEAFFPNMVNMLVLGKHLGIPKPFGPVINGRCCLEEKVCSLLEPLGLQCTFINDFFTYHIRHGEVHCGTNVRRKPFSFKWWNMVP
# Fam108B counter = blocks mouse Fam108B hydrolase in RBBP9 counter-screen. AID 1947. recombinant Fam108B, FP-Rh probe fluorescence polarization. hit rate 0.33% among 300,000. inhibition, % at 9.51 µM;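 active = inhibition above the screen mean inhibition plus 3 SD, computed separately per campaign, cut at about 18% in these data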;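 note: inhibitors lower polarization as less probe binds the enzyme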
# RBBP9 inhibitor = inhibitors of human serine hydrolase RBBP9 | O75884 | recombinant RBBP9, FP-Rh probe fluorescence polarization | inhibition, % at 7.94 µM | hit rate 0.2% among 220,000 | AID 1515;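 active = inhibition above the campaign mean of all tested compounds plus 3 SD, cut at about 14% in these data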;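 note: plate controls were DMSO wells with RBBP9 for no effect and wells lacking RBBP9 protein for full effect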
#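 System: RBBP9 protein / Buffer or medium: Tris/NaCl buffer pH 8.0 with 0.1% Pluronic / Probe or stimulus: Serine-hydrolase probe FP-Rh, 375 nM pre-mixing / Dosing: 7.94 µM single dose, 0.794% DMSO / Times: enzyme-compound preincubation 30 min, then probe labeling 45 min, 25 °C / Technique: fluorescence polarization (mP), excitation 525 nm, emission 598 nm / Replication: singlicate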
# PME-1 inh = PME-1 (human) inhibition; AID 2130; recombinant PME-1, FP-Rh probe fluorescence polarization; inhibition, % at 5.9 µM; hit rate 0.53% among 320,000; Q9Y570;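 active = inhibition above the campaign mean of all compounds plus 3 SD, cut at about 26% in these data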;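 note: competitive labeling of PME-1 active site by serine hydrolase directed probe; 0% = PME-1 with DMSO and 100% = wells lacking PME-1 enzyme; inhibitors block probe labeling so polarization falls and inhibition rises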
# Fam108b inh conf = confirmation of mouse Fam108b serine hydrolase inhibitors; shares compounds with Fam108B counter; recombinant Fam108b, FP-Rh probe fluorescence polarization; inhibition, % at 9.51 µM; hit rate 44% among 930; AID 1978;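 active = inhibition above a limit from the primary screen, the mean over all compounds plus 3 SD, cut at about 19% in these data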;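 note: 0% = median of active Fam108b wells and 100% = catalytically dead S170A mutant; inhibitors free the probe so polarization falls as inhibition rises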
# Fam108b ABPP HTS = mouse ABHD17B inhibition; shares compounds with Fam108B counter; hit rate 44% among 260; AID 588649; recombinant Fam108b, gel-based ABPP, fluorophosphonate probe; inhibition, % at 20 µM; in the data active = inhibition above about 40%
# An asterisk follows results filed as active; · = no result shown. Compounds with a hit are over-represented: about 2.3% of the library has one in this group of screens.
SMILES,GSTO1 counter,PRMT1 FP inh,PAD4 inh,Fam108B counter,RBBP9 inhibitor,PME-1 inh,Fam108b inh conf,others
O=C(O)c1ccccc1N=Nc1c(O)[nH]c2ccc([N+](=O)[O-])cc12,-4.2,·,0.2,20.6*,·,6.9,13.5,
CN(C)c1ccc(C=NN2C(=S)SC(C)(C)C2N(O)C(=O)Nc2ccc([N+](=O)[O-])cc2)cc1 (centres undefined),·,·,·,·,·,·,·,Fam108b ABPP HTS=95.0*
CCCn1c(=N)n(CC(=O)c2ccc(Cl)cc2)c2ccccc21,0.3,7.5,-5.8,1.6,·,12.0,·,
NC(=O)CCn1c2ccccc2c2ccccc21,2.8,2.5,-0.3,0.0,1.3,-4.8,·,
COc1ccc(N2CSC3=C(C#N)C(c4cc(OC)ccc4OC)CC(=O)N3C2)c(OC)c1 (centres undefined),30.6,·,-4.5,2.2,3.2,-3.0,·,
O=CN1Cc2ccccc2-c2ccccc2C1,·,4.6,·,·,·,·,·,
Cc1ccc(CNC(=O)CS(=O)(=O)Cc2nc(-c3ccccc3F)oc2C)cc1,-0.8,-4.1,-2.0,-2.6,·,2.3,·,
Cc1cc(C)nc(SCc2ccc(C(=O)NN=Cc3cccc(O)c3O)cc2)n1,·,·,·,·,·,·,·,Fam108b ABPP HTS=90.0*
COc1ccc(OC)c(NC(=O)c2ccccc2SC)c1,-2.8,-6.2,0.4,-0.2,3.6,0.3,·,
O=C(NCCc1c[nH]c2ccccc12)OCCCCOC(=O)NCCc1c[nH]c2ccccc12,-5.4,-2.1,7.0,23.1*,·,9.5,-2.5,
COc1ccc(NC(=O)COC(=O)c2ccc(S(=O)(=O)N3CC(C)CC(C)C3)cc2)cc1OC (centres undefined),·,1.6,·,·,·,·,·,
O=C(N/N=C/c1ccc(OC(F)F)cc1)c1cccc(S(=O)(=O)N2CCOCC2)c1,7.4,-1.7,-6.4,0.5,-3.7,0.1,·,
CCCn1c(N)c(N(CCOC)C(=O)c2cc(-c3ccco3)nc3ccccc23)c(=O)[nH]c1=O,0.3,13.9,-0.8,1.8,·,3.5,·,
Oc1ccc(/C=N/Nc2nc(-c3cccnc3)nc3ccccc23)c(O)c1,-20.4,-3.0,-2.0,51.9*,8.2,52.3*,2.3,
CC(C)(C)c1nc2scc(-c3cccs3)c2c(=O)o1,-2.0,-1.9,-0.1,54.9*,-0.8,-3.6,106.1*,Fam108b ABPP HTS=85.0*
COc1ccccc1N1CCN(C(=O)/C=C/c2ccccc2)CC1,0.5,-4.2,-3.0,4.9,-4.3,6.6,·,
CC(=O)N(c1ccccc1)C1SC(=O)N(c2ccccc2)C1=O (centres undefined),16.7,13.1,6.6,-4.5,-8.3,-7.9,·,
O=c1oc(-c2ccccc2NS(=O)(=O)c2ccccc2)nc2ccccc12,-280.6,-0.8,-6.6,20.9*,-10.7,-2.7,18.0,
COc1ncccc1-c1cnc2cccnn12,·,-0.3,·,·,·,·,·,
CCN(CC)c1ccc(/C=N/NC(=O)c2cccc(S(=O)(=O)Nc3ccccc3OC)c2)c(O)c1,-54.4,-1.8,1.3,57.6*,-13.7,44.6*,6.5,
CCCCCNC(=O)c1ccc2c(=O)[nH]c3c(C(=O)NCC4CCCO4)sc(=S)n3c2c1 (centres undefined),-21.8,-0.4,-4.8,21.3*,1.6,8.2,11.8,
COc1ccc(C(=O)n2nc(-c3ccco3)nc2SC)cc1OC,4.0,0.1,3.1,6.1,-2.5,2.5,·,
COc1cc(N)c(Cc2nccc3cc(OC)c(OC)cc23)cc1OC,14.1,1.2,-15.6,-0.5,-5.0,-0.7,·,
COc1cccc(NC(=S)NC(=O)/C=C/c2ccco2)c1,8.9,13.6,-3.5,4.5,·,-3.8,·,
O=[N+]([O-])c1cccc(N/N=C/c2cccc3ccccc23)c1,3.5,2.8,6.9,25.6*,-6.6,24.6,22.7*,
Cc1cc(N/N=C/c2ccc(O)c(C)c2O)nc(-c2ccccc2O)n1,-20.1,1.1,3.2,43.0*,-9.4,61.9*,-6.3,
COc1cccc(C(=O)/C=C2\Sc3ccccc3N2C)c1,-0.1,0.7,-2.3,1.4,1.0,1.1,·,
Brc1ccc(C2=Nc3cccc4cccc(c34)N2)o1,23.0,18.3,1.6,19.5*,-3.2,2.8,12.1,

# Bioassay records as filed in PubChem.
